This passage reports viability, differential viability (reversal) and inhibition results from PubChem BioAssay.

Test [1] can be described thus: reduced viability of SK-BR-3 breast cancer cells – cell-based, 24 h, human, pilot screen (AID 572;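 active = viability at or below 10% of carrier control in both of two separate runs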;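 note: compound exposure lasted between 18 and 24 h rather than exactly 24 h; 100% = carrier-treated control wells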). Conditions: SK-BR-3 viability, CellTiter-Glo luminescence, at 10 µM, stronger effect = lower value. Background: ATP-based viability assays read luminescence as a measure of living cells.
Test [2] in a line: HUVEC growth inhibition – cell-based, human, primary screen (AID 575).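 Note: 100% = median of untreated cell wells with 0.1% DMSO on each plate.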 Conditions: HUVEC proliferation, CellTiter-Glo luminescence, 72 h; at 10 µM; stronger effect = lower value. The method in brief:
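Test system – primary HUVEC, no more than 12 passages · Dosing – one dose, 10 µM final, 0.1% DMSO · Times – 72 h treatment at 37 °C · Measured by – ATP-based CellTiter-Glo luminescent read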

Test [3] can be described thus: H69AR cell proliferation blockers – human, duplicate replicates, primary screen (AID 580;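 active = viability at or under a set limit in both replicates, limit being median viability minus 3 SD, cut at about 48% in these data, passing the limit was not always enough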;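 note: 100% = mean luminescence of untreated wells and 0% = no signal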). Conditions: H69AR lung tumor cells viability, ATP luminescence, 72 h; at 10 µM; stronger effect = lower value.
Test [4] in a line: MRP1 drug-resistance reversers in H69AR cells – cell-based, doxorubicin co-treatment, pilot screen (AID 601;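 active = viability loss from added drug above about 55%, and viability with drug at most 40%, in both replicates, limit read from the data, passing the limit was not always enough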). To be noted: CellTiter-Glo, 72 h, at 10 µM; for differential viability (reversal): stronger effect = higher value.
A short description of test [5]: yeast transport mutant growth inhibition pilot in 384-well plates, post-Golgi transport modulator project (AID 636; in the data active = inhibition above about 31%). To be noted: absorbance 615 nm, about 18 h, stronger effect = higher value.
Test [6] is described as follows: growth suppression of yeast trafficking mutant, preliminary HTS, modulators of trafficking downstream of Golgi apparatus project, 1536-format plate, OD 615 nm (AID 637; in the data active = inhibition above about 30%). To be noted: yeast transport mutant growth, absorbance 615 nm, 18 h; stronger effect = higher value.
Where [7] appears, read: H69AR cells + 2 uM doxorubicin, measured here: viability with 2 uM doxorubicin, stronger effect = lower value.
Setting [8] is: H69AR cells, compound alone cytotoxicity.

The source made the active and inactive calls.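 Rule for the calls, unless noted: active = viability at or below 30% in both replicate assays; inconclusive = viability at or below 30% in just one of the two assays; inactive = the rest.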

On to `CCCNC(=O)c1cc(S(=O)(=O)N2CCc3ccccc32)ccc1F`, for which the viability in test [1] is 89% (inactive); in test [2], 113% (inactive); in test [3], 97% (inactive); in test [4] (setting [7]) it was 90.3%; in test [4] (setting [8]), 97%. Moreover, in test [4] (H69AR cells + 2 uM doxorubicin), the differential viability (reversal) was 6.73% (inactive). For the same compound, the inhibition in test [5] is -6.13% (inactive); in test [6], 2.18% (inactive).
For `Cn1nc(CC(=O)Nc2ccc(N3CCN(C(=O)OC(C)(C)C)CC3)cc2)c2ccccc2c1=O`, the viability in test [1] was 84% (inactive); in test [2], 9.25% (active); in test [3], 1.72% (active); in test [4] (setting [7]), 4.94%; in test [4] (setting [8]) it was 1.72%. Further, the differential viability (reversal) in test [4] (H69AR cells + 2 uM doxorubicin) is -3.22% (inactive). Moreover, the inhibition in test [5] is -1.82% (inactive); in test [6] it was -4.26% (inactive).
For `COc1ccc(S(=O)(=O)Nc2ccccc2OC)cc1C`, the viability in test [1] is 107% (inactive); in test [2] it was 93.8% (inactive); in test [3], 83.1% (inactive); in test [4] (setting [7]) it was 90.2%; in test [4] (setting [8]) it was 83.1%. The differential viability (reversal) in test [4] (H69AR cells + 2 uM doxorubicin) is -7.08% (inactive). Moreover, the inhibition in test [5] was 0% (inactive); in test [6] it was 0.82% (inactive).
On to `Cc1csc(NC(=O)c2cccs2)n1`, for which the viability is 119% (inactive) in test [1]; 93.9% (inactive) in test [2]; 89.7% (inactive) in test [3]; 85.8% in test [4] (setting [7]); 89.7% in test [4] (setting [8]). Besides, the differential viability (reversal) in test [4] (H69AR cells + 2 uM doxorubicin) is 3.83% (inactive). For the same compound, the results for the inhibition in test [5] and in test [6] were -1.43% (inactive) and 1.48% (inactive), respectively.
As to `COc1cc(S(=O)(=O)NC2CCCCC2C)ccc1Cl` (centres undefined), the viability in test [1] was 83% (inactive); in test [2], 98.3% (inactive); in test [3] it was 92.4% (inactive); in test [4] (setting [7]) it was 95.8%; in test [4] (setting [8]) it was 92.4%. The differential viability (reversal) in test [4] (H69AR cells + 2 uM doxorubicin) is -3.38% (inactive). The inhibition is -7.81% (inactive) in test [5] and 1.45% (inactive) in test [6].
As for `Cc1cc(C(=O)N2CCCc3ccccc32)no1`, the viability in test [1] is 98% (inactive); in test [2], 102% (inactive); in test [3], 105% (inactive); in test [4] (setting [7]), 90.3%; in test [4] (setting [8]) it was 105%. In addition, the differential viability (reversal) in test [4] (H69AR cells + 2 uM doxorubicin) was 14.4% (inactive). Moreover, the figures for the inhibition in test [5] and in test [6] were -2.27% (inactive) and 1.27% (inactive), respectively.
`Clc1cccc(-c2nnc3sc(-c4ccccc4)nn23)c1`: the viability in test [1] was 86% (inactive); in test [2] it was 124% (inactive); in test [3] it was 89.5% (inactive); in test [4] (setting [7]), 92.6%; in test [4] (setting [8]), 89.5%. In addition, the differential viability (reversal) in test [4] (H69AR cells + 2 uM doxorubicin) was -3.02% (inactive). In addition, the inhibition in test [5] was -0.27% (inactive); in test [6], -4% (inactive).
For `COc1cccc(CC(=O)Nn2c(C)nc3ccccc3c2=O)c1`, the viability in test [1] is 83% (inactive); in test [2], 115% (inactive); in test [3], 99.3% (inactive); in test [4] (setting [7]) it was 87.5%; in test [4] (setting [8]), 99.3%. In addition, the differential viability (reversal) in test [4] (H69AR cells + 2 uM doxorubicin) was 11.8% (inactive). Besides, the values for the inhibition in test [5] and in test [6] were -3.07% (inactive) and -5.27% (inactive), respectively.
With `COc1cc(SC)ccc1C(=O)Nc1ccccc1C#N`, the viability in test [1] was 75% (inactive); in test [2], 79.6% (inactive); in test [3], 70.5% (inactive); in test [4] (setting [7]), 96.3%; in test [4] (setting [8]) it was 70.5%. Also, in test [4] (H69AR cells + 2 uM doxorubicin), the differential viability (reversal) is -25.8% (inactive). The inhibition in test [5] is -7.4% (inactive); in test [6], 0.91% (inactive).
Take `CCCCCc1c(C)nc(SCC(=O)O)[nH]c1=O`: the viability in test [1] was 108% (inactive); in test [2] it was 108% (inactive); in test [3] it was 111% (inactive); in test [4] (setting [7]), 97.1%; in test [4] (setting [8]), 111%. Moreover, the differential viability (reversal) in test [4] (H69AR cells + 2 uM doxorubicin) was 14% (inactive). Further, the inhibition in test [5] was 1.23% (inactive); in test [6], -3.39% (inactive).
For `Cc1nc2ncnn2c(C)c1CCC(=O)NCCCN1CCN(c2cccc(Cl)c2)CC1`, the viability is 78% (inactive) in test [1]; 76.4% (inactive) in test [2]; 96.5% (inactive) in test [3]; 90.1% in test [4] (setting [7]); 96.5% in test [4] (setting [8]). In addition, the differential viability (reversal) in test [4] (H69AR cells + 2 uM doxorubicin) was 6.44% (inactive). The figures for the inhibition in test [5] and in test [6] were -2.21% (inactive) and -3.77% (inactive), respectively.
Consider `COc1cc(CO)cc(-c2cc(CO)cc(OC)c2OC)c1OC`, for which the viability in test [1] is 82% (inactive); in test [2] it was 95.8% (inactive); in test [3] it was 92.5% (inactive); in test [4] (setting [7]), 90.9%; in test [4] (setting [8]), 92.5%. In addition, the differential viability (reversal) in test [4] (H69AR cells + 2 uM doxorubicin) is 1.68% (inactive). Besides, the values for the inhibition in test [5] and in test [6] were -8.67% (inactive) and -6.91% (inactive), respectively.
As for `CCOc1ccc(NS(=O)(=O)c2ccc(OCC(=O)N3CCCC3)cc2)cc1`, the viability in test [1] is 92% (inactive); in test [2] it was 102% (inactive); in test [3], 88.7% (inactive); in test [4] (setting [7]), 85.2%; in test [4] (setting [8]) it was 88.7%. Moreover, the differential viability (reversal) in test [4] (H69AR cells + 2 uM doxorubicin) is 3.44% (inactive). The inhibition in test [5] was 1.51% (inactive); in test [6], -4.84% (inactive).
Take `CCOc1ncccc1C(=O)Nc1ccc(Cl)cc1`: the viability was 92% (inactive) in test [1]; 91.4% (inactive) in test [2]; 79.8% (inactive) in test [3]; 83.2% in test [4] (setting [7]); 79.8% in test [4] (setting [8]). Also, the differential viability (reversal) in test [4] (H69AR cells + 2 uM doxorubicin) is -3.41% (inactive). The inhibition was 1.17% (inactive) in test [5] and 0.49% (inactive) in test [6].
`COc1ccc(OC)c(NC(=O)CSc2nnc(-c3ccco3)n2-c2ccccc2)c1`: the viability in test [1] was 59% (inactive); in test [2], 83% (inactive); in test [3], 90.4% (inactive); in test [4] (setting [7]), 85.4%; in test [4] (setting [8]), 90.4%. Further, in test [4] (H69AR cells + 2 uM doxorubicin), the differential viability (reversal) was 5.04% (inactive). Besides, the inhibition in test [5] is -6.3% (inactive); in test [6] it was 3.45% (inactive).
With `CSc1ccccc1NC(=O)CN(c1ccccc1)S(=O)(=O)N(C)C`, the viability in test [1] was 83% (inactive); in test [2] it was 98.3% (inactive); in test [3], 87.7% (inactive); in test [4] (setting [7]), 85.7%; in test [4] (setting [8]), 87.7%. For the same compound, the differential viability (reversal) in test [4] (H69AR cells + 2 uM doxorubicin) was 2.04% (inactive). Besides, the values for the inhibition in test [5] and in test [6] were -8.49% (inactive) and 0.18% (inactive), respectively.
Turning to `COC(=O)c1ccc(COc2ccc(C3C4=C(CCCC4=O)Nc4onc(C)c43)cc2)cc1` (centres undefined), the viability was 104% (inactive) in test [1]; 82.3% (inactive) in test [2]; 94.7% (inactive) in test [3]; 92.7% in test [4] (setting [7]); 94.7% in test [4] (setting [8]). In test [4] (H69AR cells + 2 uM doxorubicin), the differential viability (reversal) was 2.04% (inactive). Besides, the inhibition was -5.19% (inactive) in test [5] and -3.93% (inactive) in test [6].
`O=C(O)C1CCCCC1C(=O)Nc1ccccn1` (centres undefined): the viability in test [1] was 115% (inactive); in test [2] it was 93.9% (inactive); in test [3], 108% (inactive); in test [4] (setting [7]), 99.4%; in test [4] (setting [8]) it was 108%. In test [4] (H69AR cells + 2 uM doxorubicin), the differential viability (reversal) was 8.84% (inactive). The figures for the inhibition in test [5] and in test [6] were -4.52% (inactive) and -4.73% (inactive), respectively.

Broadly, the viability is a read-out of living cells in per cent, often relative to untreated cells. Usually inhibition stands for the relative decrease from the control value, in per cent.
